Key:
U2OS [1] = experiment: Multiplex assay against U2OS; assay type: toxicity, cell-based; settings: human
Outline: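 Hoechst33342, BioTracker Green Microtubule Cytoskeleton Dye, MitoTracker Red and Annexin V Alexa Fluor 680 were added to live cells at seeding, and imaging on a CQ1 microscope at 37°C and 5% CO2 followed compound addition. Gating by CellPathfinder machine learning separated cells into Hoechst high-intensity objects or normal cells, then normal cells into healthy, pyknosed or fragmented nuclei, then pyknosed cells into mitotic or apoptotic. Per cents of healthy-nucleus cells are reported for the tubulin, mitochondrial-mass and membrane-permeability phenotypes.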

U2OS [2] = experiment: Incucyte cell viability with U2OS; assay type: toxicity, cell-based; settings: human, 10 µM, compound concentration 10 uM; note: filed as whole numbers so only -1 and 0 and 1 occur
[3] = 12 h, 1 µM, compound concentration 1 uM, replicate 1
[4] = 12 h, 1 µM, compound concentration 1 uM, replicate 2
[5] = 12 h, 10 µM, compound concentration 10 uM, replicate 1
[6] = 12 h, 10 µM, compound concentration 10 uM, replicate 2
[7] = 24 h, 1 µM, compound concentration 1 uM, replicate 1
[8] = 24 h, 1 µM, compound concentration 1 uM, replicate 2
[9] = 24 h, 10 µM, compound concentration 10 uM, replicate 1
[10] = 24 h, 10 µM, compound concentration 10 uM, replicate 2
[11] = 48 h, 1 µM, compound concentration 1 uM, replicate 1
[12] = 48 h, 1 µM, compound concentration 1 uM, replicate 2
[13] = 48 h, 10 µM, compound concentration 10 uM, replicate 1
[14] = 48 h, 10 µM, compound concentration 10 uM, replicate 2

CN(c1cc(C(F)(F)F)nc(OCCC(=O)O)n1)c1cccc2c1CCC2
Population Apoptotic (%) (U2OS [1]; [3]): 33%
Population Fragmented Nuclei (%) (U2OS [1]; [3]): 24%
Population Healthy Nuclei (%) (U2OS [1]; [3]): 64%
Population Hoechst High Intensity Objects (%) (U2OS [1]; [3]): 11%
Population Membrane Permeable-Phenotype (%) (U2OS [1]; [3]): 8%
Population Mitochondria Different-Phenotype (%) (U2OS [1]; [3]): 12%
Population Mitotic Cells (%) (U2OS [1]; [3]): 66%
Population Normal (%) (U2OS [1]; [3]): 88%
Population Pyknosed Nuclei (%) (U2OS [1]; [3]): 11%
Population Tubulin-Different-Phenotype (%) (U2OS [1]; [3]): 10%
Total Cell Count (U2OS [1]; [3]): 191
Population Apoptotic (%) (U2OS [1]; [4]): 0%
Population Fragmented Nuclei (%) (U2OS [1]; [4]): 9%
Population Healthy Nuclei (%) (U2OS [1]; [4]): 80%
Population Hoechst High Intensity Objects (%) (U2OS [1]; [4]): 12%
Population Membrane Permeable-Phenotype (%) (U2OS [1]; [4]): 4%
Population Mitochondria Different-Phenotype (%) (U2OS [1]; [4]): 20%
Population Mitotic Cells (%) (U2OS [1]; [4]): 100%
Population Normal (%) (U2OS [1]; [4]): 87%
Population Pyknosed Nuclei (%) (U2OS [1]; [4]): 9%
Population Tubulin-Different-Phenotype (%) (U2OS [1]; [4]): 28%
Total Cell Count (U2OS [1]; [4]): 65
Population Apoptotic (%) (U2OS [1]; [5]): 23%
Population Fragmented Nuclei (%) (U2OS [1]; [5]): 11%
Population Healthy Nuclei (%) (U2OS [1]; [5]): 77%
Population Hoechst High Intensity Objects (%) (U2OS [1]; [5]): 5%
Population Membrane Permeable-Phenotype (%) (U2OS [1]; [5]): 9%
Population Mitochondria Different-Phenotype (%) (U2OS [1]; [5]): 13%
Population Mitotic Cells (%) (U2OS [1]; [5]): 76%
Population Normal (%) (U2OS [1]; [5]): 94%
Population Pyknosed Nuclei (%) (U2OS [1]; [5]): 11%
Population Tubulin-Different-Phenotype (%) (U2OS [1]; [5]): 15%
Total Cell Count (U2OS [1]; [5]): 149
Population Apoptotic (%) (U2OS [1]; [6]): 0%
Population Fragmented Nuclei (%) (U2OS [1]; [6]): 13%
Population Healthy Nuclei (%) (U2OS [1]; [6]): 86%
Population Hoechst High Intensity Objects (%) (U2OS [1]; [6]): 14%
Population Membrane Permeable-Phenotype (%) (U2OS [1]; [6]): 4%
Population Mitochondria Different-Phenotype (%) (U2OS [1]; [6]): 10%
Population Mitotic Cells (%) (U2OS [1]; [6]): 0%
Population Normal (%) (U2OS [1]; [6]): 85%
Population Pyknosed Nuclei (%) (U2OS [1]; [6]): 0%
Population Tubulin-Different-Phenotype (%) (U2OS [1]; [6]): 30%
Total Cell Count (U2OS [1]; [6]): 71
Population Apoptotic (%) (U2OS [1]; [7]): 40%
Population Fragmented Nuclei (%) (U2OS [1]; [7]): 16%
Population Healthy Nuclei (%) (U2OS [1]; [7]): 77%
Population Hoechst High Intensity Objects (%) (U2OS [1]; [7]): 7%
Population Membrane Permeable-Phenotype (%) (U2OS [1]; [7]): 6%
Population Mitochondria Different-Phenotype (%) (U2OS [1]; [7]): 10%
Population Mitotic Cells (%) (U2OS [1]; [7]): 60%
Population Normal (%) (U2OS [1]; [7]): 92%
Population Pyknosed Nuclei (%) (U2OS [1]; [7]): 6%
Population Tubulin-Different-Phenotype (%) (U2OS [1]; [7]): 5%
Total Cell Count (U2OS [1]; [7]): 200
Population Apoptotic (%) (U2OS [1]; [8]): 0%
Population Fragmented Nuclei (%) (U2OS [1]; [8]): 4%
Population Healthy Nuclei (%) (U2OS [1]; [8]): 95%
Population Hoechst High Intensity Objects (%) (U2OS [1]; [8]): 8%
Population Membrane Permeable-Phenotype (%) (U2OS [1]; [8]): 2%
Population Mitochondria Different-Phenotype (%) (U2OS [1]; [8]): 13%
Population Mitotic Cells (%) (U2OS [1]; [8]): 0%
Population Normal (%) (U2OS [1]; [8]): 91%
Population Pyknosed Nuclei (%) (U2OS [1]; [8]): 0%
Population Tubulin-Different-Phenotype (%) (U2OS [1]; [8]): 30%
Total Cell Count (U2OS [1]; [8]): 68
Population Apoptotic (%) (U2OS [1]; [9]): 52%
Population Fragmented Nuclei (%) (U2OS [1]; [9]): 8%
Population Healthy Nuclei (%) (U2OS [1]; [9]): 84%
Population Hoechst High Intensity Objects (%) (U2OS [1]; [9]): 3%
Population Membrane Permeable-Phenotype (%) (U2OS [1]; [9]): 5%
Population Mitochondria Different-Phenotype (%) (U2OS [1]; [9]): 10%
Population Mitotic Cells (%) (U2OS [1]; [9]): 47%
Population Normal (%) (U2OS [1]; [9]): 96%
Population Pyknosed Nuclei (%) (U2OS [1]; [9]): 7%
Population Tubulin-Different-Phenotype (%) (U2OS [1]; [9]): 14%
Total Cell Count (U2OS [1]; [9]): 176
Population Apoptotic (%) (U2OS [1]; [10]): 0%
Population Fragmented Nuclei (%) (U2OS [1]; [10]): 13%
Population Healthy Nuclei (%) (U2OS [1]; [10]): 81%
Population Hoechst High Intensity Objects (%) (U2OS [1]; [10]): 13%
Population Membrane Permeable-Phenotype (%) (U2OS [1]; [10]): 3%
Population Mitochondria Different-Phenotype (%) (U2OS [1]; [10]): 13%
Population Mitotic Cells (%) (U2OS [1]; [10]): 100%
Population Normal (%) (U2OS [1]; [10]): 86%
Population Pyknosed Nuclei (%) (U2OS [1]; [10]): 5%
Population Tubulin-Different-Phenotype (%) (U2OS [1]; [10]): 44%
Total Cell Count (U2OS [1]; [10]): 79
Population Apoptotic (%) (U2OS [1]; [11]): 43%
Population Fragmented Nuclei (%) (U2OS [1]; [11]): 7%
Population Healthy Nuclei (%) (U2OS [1]; [11]): 86%
Population Hoechst High Intensity Objects (%) (U2OS [1]; [11]): 5%
Population Membrane Permeable-Phenotype (%) (U2OS [1]; [11]): 4%
Population Mitotic Cells (%) (U2OS [1]; [11]): 56%
Population Normal (%) (U2OS [1]; [11]): 94%
Population Pyknosed Nuclei (%) (U2OS [1]; [11]): 6%
Population Tubulin-Different-Phenotype (%) (U2OS [1]; [11]): 8%
Total Cell Count (U2OS [1]; [11]): 200
Population Apoptotic (%) (U2OS [1]; [12]): 40%
Population Fragmented Nuclei (%) (U2OS [1]; [12]): 6%
Population Healthy Nuclei (%) (U2OS [1]; [12]): 88%
Population Hoechst High Intensity Objects (%) (U2OS [1]; [12]): 6%
Population Membrane Permeable-Phenotype (%) (U2OS [1]; [12]): 5%
Population Mitochondria Different-Phenotype (%) (U2OS [1]; [12]): 15%
Population Mitotic Cells (%) (U2OS [1]; [12]): 60%
Population Normal (%) (U2OS [1]; [12]): 93%
Population Pyknosed Nuclei (%) (U2OS [1]; [12]): 4%
Population Tubulin-Different-Phenotype (%) (U2OS [1]; [12]): 24%
Total Cell Count (U2OS [1]; [12]): 81
Population Apoptotic (%) (U2OS [1]; [13]): 50%
Population Fragmented Nuclei (%) (U2OS [1]; [13]): 5%
Population Healthy Nuclei (%) (U2OS [1]; [13]): 89%
Population Hoechst High Intensity Objects (%) (U2OS [1]; [13]): 2%
Population Membrane Permeable-Phenotype (%) (U2OS [1]; [13]): 2%
Population Mitochondria Different-Phenotype (%) (U2OS [1]; [13]): 9%
Population Mitotic Cells (%) (U2OS [1]; [13]): 50%
Population Normal (%) (U2OS [1]; [13]): 97%
Population Pyknosed Nuclei (%) (U2OS [1]; [13]): 4%
Population Tubulin-Different-Phenotype (%) (U2OS [1]; [13]): 15%
Total Cell Count (U2OS [1]; [13]): 251
Population Apoptotic (%) (U2OS [1]; [14]): 20%
Population Fragmented Nuclei (%) (U2OS [1]; [14]): 8%
Population Healthy Nuclei (%) (U2OS [1]; [14]): 87%
Population Hoechst High Intensity Objects (%) (U2OS [1]; [14]): 6%
Population Membrane Permeable-Phenotype (%) (U2OS [1]; [14]): 1%
Population Mitochondria Different-Phenotype (%) (U2OS [1]; [14]): 6%
Population Mitotic Cells (%) (U2OS [1]; [14]): 80%
Population Normal (%) (U2OS [1]; [14]): 93%
Population Pyknosed Nuclei (%) (U2OS [1]; [14]): 3%
Population Tubulin-Different-Phenotype (%) (U2OS [1]; [14]): 38%
Total Cell Count (U2OS [1]; [14]): 113
Growth Rate (U2OS [2]; 0 h, replicate number 1, timepoint 0 hours): 0
Growth Rate (U2OS [2]; 6 h, replicate number 2, timepoint 6 hours): 0
Growth Rate (U2OS [2]; 12 h, replicate number 1, timepoint 12 hours): 0
Growth Rate (U2OS [2]; 18 h, replicate number 1, timepoint 18 hours): 0
Growth Rate (U2OS [2]; 24 h, replicate number 1, timepoint 24 hours): 0
